Source: PubChem
MT stabilize HCS: microtubule stabilizers in HeLa cells, primary screen, imaging, high-content imaging. % tubulin-high responders, % at 10 µM. HeLa tubulin immunostaining HCS, 24 h; share of cells brighter than vehicle mean+2SD. 200,000 compounds, 0.83% hits;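 active = plate Z-score above 3 for both tubulin-high and condensed-nucleus cell shares, with cell loss under 80%, at 10 µM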;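 note: anti alpha tubulin signal scored within the nucleus-defined area of each cell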
HSV augment: enhancers of HSV replication in host cells, fold increase, host cell viability | HSV replication augmentation in cells | maximum fold increase | 220,000 compounds, 0.005% hits | AID 1956, 2009; in the data active = maximum fold increase above about 1.5; tested in PC3 cells
ROMK primary: ROMK potassium channel modulators, primary screen, cell-based, thallium flux, MLSMR library; 130,000 compounds, 2% hits; ATP-sensitive inward rectifier potassium channel 1 (Homo sapiens), P48048; Tet-inducible ROMK, thallium flux fluorescence; actives lie on both sides; B-score at 10 µM; AID 1918, 2009;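 active = signal ratio slope over the read window, or its plate-corrected B-score, at least 3 SD from the plate mean, either direction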;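 note: B-score of the F/F0 ratio slope over 7 to 12 s after thallium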
Target sequence (P48048 whole entry, looked up): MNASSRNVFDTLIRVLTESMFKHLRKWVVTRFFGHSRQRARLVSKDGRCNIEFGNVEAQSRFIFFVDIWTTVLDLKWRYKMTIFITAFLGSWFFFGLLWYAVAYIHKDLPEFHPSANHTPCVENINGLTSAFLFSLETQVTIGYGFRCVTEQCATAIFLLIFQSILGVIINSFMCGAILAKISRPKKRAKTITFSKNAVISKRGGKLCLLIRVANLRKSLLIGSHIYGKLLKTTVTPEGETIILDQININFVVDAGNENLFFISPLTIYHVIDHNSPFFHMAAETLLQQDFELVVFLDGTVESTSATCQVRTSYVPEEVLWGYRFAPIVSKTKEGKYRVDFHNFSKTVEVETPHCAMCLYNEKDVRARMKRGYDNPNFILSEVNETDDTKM
bCat nuc transl: modulators of beta-catenin nuclear translocation, primary screen, imaging, HeLa cells, immunofluorescence, high-content; AID 1665, 2009; 190,000 compounds, 0.3% hits; nuclear translocation activity, % at 5 µM;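 active = nuclear translocation activity above 50% at 5 µM, with a well cell count of 50 or more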;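 note: per-cell ratio of nuclear to cytoplasmic median beta-catenin stain intensity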
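Technique: fluorescence imaging of beta-catenin antibody stain plus DAPI / Material: human HeLa cell line / Incubation: compound treatment 24 h, 37°C, 5% CO2 / Read-out basis: % activation of per-cell nuclear versus cytoplasmic median beta-catenin signal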
INS promoter inh: inhibitors of insulin promoter-driven GFP, primary screen, imaging, TRM-6 cells, eGFP reporter, cell count. reporter expression induced with tamoxifen. inhibition, % at 2 µM. 130,000 compounds, 0.9% hits;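 active = inhibition above the mean plus 3 SD, with well images judged a real hit on visual review, cut at about 60% in these data, passing the limit was not always enough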
Of the large screens only hits and unclear results are named; the others gave an inactive call. Most compounds without a hit are left out; they make up all but 2.4% or so of the library.

COc1ccc(CNC(=O)C2CC(c3cc(C(F)(F)F)cc(C(F)(F)F)c3)=NO2)cc1 (stereo unspecified)	none (no result: MT stabilize HCS, ROMK primary, INS promoter inh)
CCOc1ccc2c(c1)sc(N)[n+]2Cc1cc(C)cc2cccnc12	MT stabilize HCS 14, bCat nuc transl 152 (no result: ROMK primary, INS promoter inh)
O=C(Nc1ccc(-c2csc(-c3ccccc3)n2)cc1)c1ccccc1Cl	MT stabilize HCS 17.2 (no result: ROMK primary)
CCN(CC)c1ccc(NC(=O)c2ccc(=O)[nH]c2)cc1S(=O)(=O)Nc1ccccc1OC	MT stabilize HCS 28.5
O=C(CSc1nc2c(sc3ccccc32)c(=O)n1-c1ccccc1)NCc1ccco1	INS promoter inh 72.7 (no result: ROMK primary)
COc1cccc(-c2nnc3n2N=C(c2cc(OC)ccc2OC)CS3)c1	none (no result: INS promoter inh)
CC(C)c1ccc(/C=C2\NC(=S)N(Cc3cccnc3)C2=O)cc1	none (no result: ROMK primary, INS promoter inh)
COc1ccc(C2=Nn3c(nnc3-c3ccccn3)SC2)cc1OC	none (no result: INS promoter inh)
COc1cc(-c2nnc3n2N=C(c2ccccc2)CS3)cc(OC)c1OC	MT stabilize HCS 46, bCat nuc transl 93 (no result: ROMK primary, INS promoter inh)
CSCCC(NC(=O)C1CCC(C)CC1)C(=O)NCCN1CCC(C)CC1 (stereo unspecified)	none (no result: bCat nuc transl, INS promoter inh)
O=C1CC(c2cccc(Cl)c2)c2cc3c(cc2N1)CCC3 (stereo unspecified)	MT stabilize HCS 32 (no result: ROMK primary, INS promoter inh)
Cc1ccsc1C1Nc2ccc3ncccc3c2C2=C1C(=O)CC(C)(C)C2 (stereo unspecified)	MT stabilize HCS 37 (no result: ROMK primary)
O=C(COC(=O)c1cc(-c2cccs2)nc2ccccc12)NC1CCS(=O)(=O)C1 (stereo unspecified)	none
Cc1oc(-c2cccs2)nc1CN1CC[C@@](O)(c2ccccc2)[C@H]2CCCC[C@@H]21	none (no result: INS promoter inh)
CSC(=S)N/N=C/c1ccc(N(C)C)cc1	ROMK primary 2.7
O=C1CC(c2cccc([N+](=O)[O-])c2)c2c(ccc3ccccc23)N1 (stereo unspecified)	MT stabilize HCS 50
Cc1ccc2nc(NCc3ccccc3)[nH]c2c1	MT stabilize HCS 21.7 (no result: INS promoter inh)
Clc1ccc(-c2csc(N3CCOCC3)n2)cc1	INS promoter inh 73
O=C(CCN1CCC(c2cccs2)=N1)c1cccs1	none (no result: MT stabilize HCS, ROMK primary, INS promoter inh)
CCn1c(COc2ccc(C)cc2)nnc1SCC(=O)NCc1ccco1	none (no result: INS promoter inh)
CCOC(=O)N1CCN(C(=O)CCN2C(=O)COc3ccccc32)CC1	INS promoter inh 79
O=C(Cn1cnc2ccccc21)NC(c1ccccc1)c1ccccc1	none (no result: ROMK primary)
COc1ccc(/C=N/NC(=O)c2cccnc2)cc1COc1ccc([N+](=O)[O-])c(C)c1	bCat nuc transl 82.2 (no result: MT stabilize HCS, ROMK primary, INS promoter inh)
Cc1ccsc1/C=C(\C#N)C(=O)Nc1c(C)n(C)n(-c2ccccc2)c1=O	none
COCCCNC(=O)C1CCN(C(=O)Nc2ccc(Cl)cc2)CC1	none (no result: ROMK primary)
Cc1ccc(S(=O)(=O)CCC(=O)OCn2nnc3ccccc3c2=O)cc1	none (no result: INS promoter inh)
COc1ccc2nc(NCCO)[nH]c2c1	none
COc1ccc(/C=N/NC(=O)c2ccccc2Cl)cc1CSc1nc2ccccc2s1	bCat nuc transl 331.7 (no result: ROMK primary)
O=C(CSc1nc2[nH]ncc2c(=O)[nH]1)NCc1ccc(F)cc1	none
Cn1cnnc1SCC(=O)Nc1ccccc1Oc1ccccc1	none (no result: INS promoter inh)
Cc1c(C)n(CC(O)CN2CCCCCC2)c2ccccc12 (stereo unspecified)	ROMK primary -2.06 (no result: INS promoter inh)
COc1ccc(C(=O)Nc2ccc(OC)c(OC)c2)cc1	none (no result: bCat nuc transl)
COc1ccc(CN2CCCC(C(=O)c3ccc(SC)cc3)C2)cc1Cn1cccn1 (stereo unspecified)	none (no result: INS promoter inh)
Cc1ccc(-c2nc(CSCC(=O)N3CCCC3)c(C)o2)cc1	none (no result: bCat nuc transl)
O=C(Nc1cccc(NC(=O)c2ccc(-c3ccc(Br)cc3)o2)c1)c1ccccc1	MT stabilize HCS 18
Cc1cc(C(=O)NCCCN(C)C)c2ccccc2n1	INS promoter inh 77.8
COc1ccc(CC(=O)Nc2ccc(OC)nc2)cc1	none (no result: INS promoter inh)
COc1ccc(NC(=S)N(CCCN2CCCC2)Cc2cccn2Cc2ccc(Cl)cc2)cc1Cl	MT stabilize HCS 60 (no result: INS promoter inh)
CCOc1ccc(N(Cc2ccc(OC)cc2)C(=O)c2ccco2)cc1	none
COc1ccc(S(=O)(=O)Cc2ccc(C(=O)N3CCN(c4cccc(C)c4)C(C)C3)o2)cc1 (stereo unspecified)	MT stabilize HCS 24 (no result: ROMK primary, bCat nuc transl, INS promoter inh)
CC(O/N=C/c1ccc(OC(F)F)cc1)C(=O)Nc1cccc(S(=O)(=O)N2CCOCC2)c1 (stereo unspecified)	none (no result: INS promoter inh)
COc1ccc(CN(C(=O)c2ccco2)c2ccc(C)c(C)c2)cc1	MT stabilize HCS 16.1
CCOc1ccccc1/C=C(\C#N)C(=O)Nc1cccc(C(=O)O)c1	none (no result: MT stabilize HCS, ROMK primary, INS promoter inh)
O=C(Nc1nnc(C2CC2)s1)C1CC(=O)N(c2ccc3c(c2)OCCO3)C1 (stereo unspecified)	none (no result: INS promoter inh)
CCNc1ccc(S(=O)(=O)N(C)C)cc1NCC(=O)Nc1ccc(F)c(Cl)c1	none
COc1ccc(OC)c(/C=N/Nc2nncn2/N=C/c2cc(OC)ccc2OC)c1	MT stabilize HCS 32 (no result: bCat nuc transl)
O=C1NC(=O)/C(=C/c2ccccc2OCc2ccccc2)S1	none (no result: INS promoter inh)
CC(=O)Cc1nsc(NC(=O)c2ccc(-c3ccccc3Cl)o2)n1	MT stabilize HCS 24
COc1ccc(C(=O)/C=C/C(=O)N(Cc2ccccc2)C(C(=O)NC2CCCCC2)c2ccncc2)c(O)c1 (stereo unspecified)	none
CC1C(=O)C(C)C(c2ccc([N+](=O)[O-])cc2)NC1c1ccc([N+](=O)[O-])cc1 (stereo unspecified)	none (no result: MT stabilize HCS, INS promoter inh)
COc1cccc(C2CC(=O)Nc3cc4c(cc32)CCC4)c1 (stereo unspecified)	MT stabilize HCS 17 (no result: ROMK primary, INS promoter inh)
O=c1nc2scc(-c3ccccc3)n2c2ccccc12	none (no result: ROMK primary)
CCOc1ccc(NC(=S)N=Nc2c(O)[nH]c3ccccc23)cc1	ROMK primary 1.21 (no result: INS promoter inh)
CCNC(=O)NC(=O)C(C)OC(=O)[C@H](C)NS(=O)(=O)c1c(C)c(C)cc(C)c1C (stereo partly specified)	none (no result: MT stabilize HCS, ROMK primary, INS promoter inh)
COc1ccc(C2=Nn3c(nnc3-c3ccccc3OC)SC2)cc1OC	MT stabilize HCS 16, bCat nuc transl 58 (no result: ROMK primary)
CCN1CC(CN(C)Cc2nc(-c3ccc(C(F)(F)F)cc3)no2)CC1=O (stereo unspecified)	bCat nuc transl 57.4 (no result: INS promoter inh)
O=C(COc1ccccc1/C=C1\SC(=O)NC1=O)Nc1ccccc1	ROMK primary -3.2, INS promoter inh 82
COc1ccc2c(c1)sc(N)[n+]2Cc1cc(C)cc2cccnc12	MT stabilize HCS 15, bCat nuc transl 114 (no result: ROMK primary, INS promoter inh)
CCOc1ccc(OCC)c(NC(=O)CCn2cccc2)c1	none
C/C(CC1CC2=C(CC1(C)C)C(C)(C)CCC2)=N\NC(N)=S (stereo unspecified)	none (no result: bCat nuc transl)
CSc1ccc(C(=O)C2CCCN(Cc3ccc(N4CCNC4=O)cc3)C2)cc1 (stereo unspecified)	MT stabilize HCS 14 (no result: INS promoter inh)
O=C(Nc1nc(-c2ccc(-c3ccccc3)cc2)cs1)C1CCCO1 (stereo unspecified)	MT stabilize HCS 42 (no result: bCat nuc transl)
Cc1ccc(C(=O)N/C(=C\c2ccc(-c3ccc(Cl)cc3)o2)C(=O)NCCCN(C)C)cc1	none (no result: INS promoter inh)
Cc1cccc(CSCCNC(=O)c2ccc(CN3CCOCC3)cc2)c1	INS promoter inh 71.4
CCCCNC(=O)/C(=C\c1ccc([N+](=O)[O-])o1)NC(=O)c1ccccc1	none (no result: INS promoter inh)
CSC1=NC(C(Cl)(Cl)Cl)N=C(c2ccccc2)N1 (stereo unspecified)	MT stabilize HCS 14.6, bCat nuc transl 75.0 (no result: INS promoter inh)
